Data on 13 compounds can be found in ChEMBL document CHEMBL5223178, “Macrocyclic Retinoic Acid Receptor-Related Orphan Receptor C2 Inverse Agonists” (ACS Med Chem Lett, 2023).

The nature of series [1]: Inhibition of IL-17A production in human Th17 cells incubated for 6 days […]. The class given is functional, cell-based. As to conditions: Th17, 144 h. Put shortly:
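Inhibition of IL-17A production by human primary Th17 cells. Values are means of two or more independent assays.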

Series [2] can be described thus: Lipophilicity, log D of the compound at pH 7.4 by reverse phase HPLC. The format is physicochemical. The conditions noted are these: buffer. Put shortly:
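LogD at pH 7.4 determined by reverse-phase HPLC. Values are means of two or more independent assays.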

The nature of series [3]: Clearance in human liver microsomes. The class given is ADME, Microsome. The conditions noted are these: read-out: CLH.
Series [4] is described as follows: Inverse agonist activity at 6His-tagged RORC2 LBD (unknown origin) expressed in Escherichia coli assessed as inhibition of biotinylated SRC1-2 derived CPSSHSSLTERHKILHRLLQEGSPS-NH2 containing LXXLL coactivator peptide incubated for 3 hrs by TR-FRET assay. On the set-up: species or system Homo sapiens. Summed up:
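TR-FRET cofactor recruitment measuring displacement of SRC1-2 coactivator peptide binding to histidine-tagged RORC2 ligand-binding domain. Values are means of two or more independent assays.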

In series [5] the target is Voltage-gated inwardly rectifying potassium channel KCNH2 (Homo sapiens, UniProt Q12809). Description: Displacement of [3H]-dofetilide from human ERG. The format is toxicity. Put shortly: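 Binding assay measuring displacement of [3H]dofetilide. Values are means of two or more independent assays.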
Chain of Voltage-gated inwardly rectifying potassium channel KCNH2 (Q12809 whole entry): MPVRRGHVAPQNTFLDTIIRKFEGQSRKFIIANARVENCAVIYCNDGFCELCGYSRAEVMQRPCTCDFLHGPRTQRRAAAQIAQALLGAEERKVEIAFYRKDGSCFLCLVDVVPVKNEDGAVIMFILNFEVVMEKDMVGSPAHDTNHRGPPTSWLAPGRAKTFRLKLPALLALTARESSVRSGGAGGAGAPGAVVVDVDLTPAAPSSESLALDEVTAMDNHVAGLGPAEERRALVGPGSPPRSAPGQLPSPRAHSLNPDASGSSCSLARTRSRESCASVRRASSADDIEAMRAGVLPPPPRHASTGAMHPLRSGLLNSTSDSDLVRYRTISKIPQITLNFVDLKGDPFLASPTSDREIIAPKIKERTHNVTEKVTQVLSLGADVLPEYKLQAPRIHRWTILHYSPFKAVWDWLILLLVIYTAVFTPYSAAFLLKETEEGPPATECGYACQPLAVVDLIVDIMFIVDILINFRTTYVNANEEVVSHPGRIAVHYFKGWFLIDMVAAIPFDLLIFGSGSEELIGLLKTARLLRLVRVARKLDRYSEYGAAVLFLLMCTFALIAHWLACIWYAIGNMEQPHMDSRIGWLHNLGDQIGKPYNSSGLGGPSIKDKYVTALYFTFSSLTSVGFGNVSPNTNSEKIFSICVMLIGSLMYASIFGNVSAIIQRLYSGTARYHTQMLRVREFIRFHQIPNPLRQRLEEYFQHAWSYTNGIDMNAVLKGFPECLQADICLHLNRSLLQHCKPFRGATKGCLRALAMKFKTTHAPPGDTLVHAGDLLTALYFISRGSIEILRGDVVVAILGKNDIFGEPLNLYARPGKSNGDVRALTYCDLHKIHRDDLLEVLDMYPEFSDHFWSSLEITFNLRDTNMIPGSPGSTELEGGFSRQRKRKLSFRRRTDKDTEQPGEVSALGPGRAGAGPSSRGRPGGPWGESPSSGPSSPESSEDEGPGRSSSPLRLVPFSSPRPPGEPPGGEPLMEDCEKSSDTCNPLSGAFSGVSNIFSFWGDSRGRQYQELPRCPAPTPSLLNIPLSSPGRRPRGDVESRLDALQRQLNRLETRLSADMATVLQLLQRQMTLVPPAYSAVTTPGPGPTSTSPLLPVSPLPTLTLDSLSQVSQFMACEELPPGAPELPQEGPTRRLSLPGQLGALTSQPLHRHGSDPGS
The nature of series [6]: Passive apparent permeability in MDCKII-LE cells. The format is ADME, cell-based, Canis lupus familiaris. The conditions noted are these: dog, MDCK. Put shortly: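 Passive permeability measured across RRCK (MDCKII-LE) cell monolayers. Values are means of two or more independent assays.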
Series [7] concerns the target T1, Nuclear receptor ROR-alpha (Homo sapiens, UniProt P35398).
T1 sequence (P35398 whole entry): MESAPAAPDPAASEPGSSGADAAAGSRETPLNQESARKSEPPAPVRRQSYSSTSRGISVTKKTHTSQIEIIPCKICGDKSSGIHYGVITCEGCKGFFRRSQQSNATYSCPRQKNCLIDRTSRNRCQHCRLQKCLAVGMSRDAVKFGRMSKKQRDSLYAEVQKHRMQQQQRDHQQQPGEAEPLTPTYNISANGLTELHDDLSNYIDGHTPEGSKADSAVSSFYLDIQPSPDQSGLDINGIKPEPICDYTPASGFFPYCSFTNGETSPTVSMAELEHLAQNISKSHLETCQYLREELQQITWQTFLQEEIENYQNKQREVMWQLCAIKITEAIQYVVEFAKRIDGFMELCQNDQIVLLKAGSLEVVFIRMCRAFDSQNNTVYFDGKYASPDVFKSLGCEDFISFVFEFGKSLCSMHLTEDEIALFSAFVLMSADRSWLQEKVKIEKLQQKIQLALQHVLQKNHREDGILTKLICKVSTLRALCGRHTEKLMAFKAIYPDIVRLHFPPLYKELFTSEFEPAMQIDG
Description: Inverse agonist activity at 6His-tagged RORA LBD (unknown origin) expressed in Escherichia coli assessed as inhibition of biotinylated SRC1-2 derived CPSSHSSLTERHKILHRLLQEGSPS-NH2 containing LXXLL coactivator peptide incubated for 3 hrs by TR-FRET assay.

In series [8] the target is T2, Nuclear receptor ROR-beta (Homo sapiens, UniProt Q92753).
T2 sequence (Q92753 whole entry): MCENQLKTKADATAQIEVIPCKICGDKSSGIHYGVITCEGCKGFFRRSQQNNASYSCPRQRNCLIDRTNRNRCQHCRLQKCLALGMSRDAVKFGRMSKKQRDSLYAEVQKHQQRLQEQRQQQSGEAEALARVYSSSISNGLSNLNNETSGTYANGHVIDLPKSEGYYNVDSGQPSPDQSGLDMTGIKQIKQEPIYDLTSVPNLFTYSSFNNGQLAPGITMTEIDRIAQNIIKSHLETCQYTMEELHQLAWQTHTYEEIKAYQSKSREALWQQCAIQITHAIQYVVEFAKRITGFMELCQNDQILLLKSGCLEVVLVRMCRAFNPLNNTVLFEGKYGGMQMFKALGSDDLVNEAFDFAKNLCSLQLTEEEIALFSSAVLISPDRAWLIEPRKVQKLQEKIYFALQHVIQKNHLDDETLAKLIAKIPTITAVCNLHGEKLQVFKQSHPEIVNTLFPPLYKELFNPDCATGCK
Description: Inverse agonist activity at 6His-tagged RORB LBD (unknown origin) expressed in Escherichia coli assessed as inhibition of biotinylated SRC1-2 derived CPSSHSSLTERHKILHRLLQEGSPS-NH2 containing LXXLL coactivator peptide incubated for 3 hrs by TR-FRET assay. On the technique in general: In TR-FRET formats the signal depends on donor and acceptor labels being close together.

Series [9] has as its system Homo sapiens. Briefly: Ex vivo drug penetration in human abdominal skin applied topically using flow-through diffusion cell assessed as compound concentration in dermis layers measured upto 24 hrs by LC-MS/MS based in vitro skin penetration assay. The format is functional, Abdomen skin. Put shortly:
(§1)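 Ex vivo human skin dosed topically with a 2.75% (w/w) formulation in 30% ethanol, 30% PEG400, 20% diethylene glycol monoethyl ether and 20% glycerin (w/w). Cumulative amount in receptor solution (ng/cm2) was followed over 24 h. At 24 h, excess surface compound was removed, and epidermis and dermis were separated and homogenized to measure concentration (μg/g). Results are means with SEM.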

Series [10] relates to Homo sapiens. Description: Ex vivo drug penetration in human abdominal skin applied topically using flow-through diffusion cell assessed as compound concentration in skin epidermis measured upto 24 hrs by LC-MS/MS based in vitro skin penetration assay. The conditions noted are these: Abdomen skin. The format is functional. Put shortly: as §1
The subject of series [11] is HeLa. Briefly: Antagonist activity at RORC2 in human HeLa cells assessed as reduction in NR activity at 1 to 10 uM relative to control. Also noted: scale not given: the % may be the effect or the level left. The conditions noted are these: dose 1-10 µM. The class given is cell-based. Summed up: (§2)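 Multiplexed trans-FACTORIAL profiling: cells transfected with ligand-binding-domain chimeric constructs of 48 nuclear receptors fused to GAL4 DNA. Reporter RNA levels were measured. Compound was tested at 1 and 10 μM. Readout was fold change versus control, with a 20% change as the threshold for antagonist (reduction) or agonist (increase) effect.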

Series [12] deals with Homo sapiens. Description: Ex vivo drug penetration in human abdominal skin applied topically using flow-through diffusion cell assessed as compound flux through skin measured upto 24 hrs by LC-MS/MS based in vitro skin penetration assay. The format is functional. As to conditions: Abdomen skin. Put shortly: as §1
Series [13] deals with T3, PXR (NR1I2) (Homo sapiens, UniProt O75469).
T3 sequence (O75469 whole entry): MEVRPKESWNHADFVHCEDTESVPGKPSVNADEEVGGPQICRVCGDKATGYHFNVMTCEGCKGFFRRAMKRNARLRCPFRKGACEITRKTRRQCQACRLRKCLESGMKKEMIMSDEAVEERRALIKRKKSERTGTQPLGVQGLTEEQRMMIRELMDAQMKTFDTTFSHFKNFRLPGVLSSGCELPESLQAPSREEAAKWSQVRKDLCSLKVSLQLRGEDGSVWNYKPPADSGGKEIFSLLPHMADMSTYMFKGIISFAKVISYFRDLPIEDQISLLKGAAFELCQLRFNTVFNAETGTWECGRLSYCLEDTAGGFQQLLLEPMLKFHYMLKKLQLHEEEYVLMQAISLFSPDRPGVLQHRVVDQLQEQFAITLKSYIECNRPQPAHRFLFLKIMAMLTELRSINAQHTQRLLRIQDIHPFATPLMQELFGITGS
Description: Agonist activity at PXR in human HeLa cells assessed as increase in NR activity at 10 uM relative to control. The class given is cell-based. As to conditions: read-out: Activity. Put shortly: as §2

Where only a bound is given, the exact number is not on record here.

One may read the IC50 as the midpoint of a concentration-inhibition curve. The chromatographic logD is lipophilicity estimated from chromatographic retention. For the compound `Cc1c2cc(F)cc1NS(=O)(=O)CCCOCC1CN(CCN1C(=O)CC1CC1)C2` (stereo not drawn), the IC50 in series [1] was determined as 110 nM; in [4] it was 120 nM. This compound displayed a chromatographic logD in [2] of 2.1. In series [3], the microsomal CLint worked out at 55 µL/min/mg.
Broadly, the Ki is the equilibrium dissociation constant of an inhibitor or competing ligand from its target. What is called Papp is the rate of passage across a membrane or cell layer, normalised by area and donor concentration. Consider `Cc1c2cc(Cl)cc1NS(=O)(=O)CCCCC[C@H]1CN(CCN1C(=O)C(C)C)C2`, for which the figures for the IC50 in [1] and in series [4] were 2.2 nM and 2.4 nM, respectively. For the same compound, the chromatographic logD in [2] amounted to 4.3. The microsomal CLint in series [3] is 200 µL/min/mg. The compound further gave a Ki in series [5] of 11000 nM. For the same compound, in series [6], the apparent permeability (Papp) was 17 ×10⁻⁶ cm/s.
With `O=C(CC1CC1)N1CCN2Cc3cc(F)cc(c3)NS(=O)(=O)CCCCCC1C2` (stereo not drawn), the half-maximal inhibitory concentration (IC50) in [1] is greater than 10000 nM; in series [4] it was 2400 nM. In [2], this compound returned a chromatographic logD of 3.6. For the same compound, the microsomal CLint in series [3] turned out to be 80 µL/min/mg. Moreover, the Papp in series [6] came to 11.7 ×10⁻⁶ cm/s.
For `Cc1c(CN2CCN(C(=O)C3CCCC3)[C@@H](C)C2)cc(F)cc1NS(=O)(=O)c1ccc(F)cc1`, the half-maximal inhibitory concentration (IC50) in series [1] came out at 6.5 nM; in [4], 2.1 nM. This compound displayed a chromatographic logD in series [2] of 5.3. Also, in series [3], the microsomal CLint turned out to be 68 µL/min/mg. This compound also gave an inhibition constant (Ki) in [5] of 4000 nM. For the same compound, in [6], the apparent permeability coefficient (Papp) was 1.3 ×10⁻⁶ cm/s.
In the case of `Cc1c2cc(F)cc1NS(=O)(=O)CCCCC1CN(CCN1C(=O)CC1CC1)C2` (stereo not drawn), the IC50 worked out at 2600 nM in series [1] and 620 nM in [4]. This compound returned a chromatographic logD in [2] of 3.3. The microsomal CLint in series [3] was determined as 71 µL/min/mg. For the same compound, the Papp in [6] is 24.7 ×10⁻⁶ cm/s.
As to `Cc1c(CN2CCN(C(=O)C3CCCC3)[C@@H](C)C2)cc(F)cc1NC(=O)c1cccc(C#N)c1`, the results for the IC50 in [1] and in [4] were 16 nM and 5.4 nM, respectively. Besides, the chromatographic logD in series [2] came to 4.5. Also, in series [3], the microsomal CLint is 239 µL/min/mg. This compound yielded a Ki in series [5] of 3600 nM. For the same compound, the Papp in series [6] was 6.5 ×10⁻⁶ cm/s.
Turning to `Cc1c2cc(F)cc1NS(=O)(=O)CCCCC[C@H]1CN(CCN1C(=O)C(C)C)C2`, the IC50 in [1] worked out at 87 nM; in [4], 5.2 nM. In series [2], this compound came in with a chromatographic logD of 3.8. Further, the microsomal CLint in series [3] is 205 µL/min/mg. Besides, the inhibition constant (Ki) in series [5] was 19000 nM. For the same compound, the apparent permeability coefficient (Papp) in series [6] stood at 19 ×10⁻⁶ cm/s.
Turning to `Cc1c2cccc1NS(=O)(=O)CCCCC[C@H]1CN(CCN1C(=O)C(C)C)C2`, the half-inhibitory concentration (IC50) in series [7] is greater than 25000 nM; in [8] it was greater than 25000 nM; in series [1], 28 nM; in series [4], 9.3 nM. In addition, the Activity in series [9] is 18.3 µg/g; in series [11], greater than 20%. In addition, the values for the Drug uptake in series [10] and in series [12] were 92.7 µg/g and 28.1 ng/cm2/h, respectively. The same compound returned a chromatographic logD in series [2] of 3.4. For the same compound, the microsomal CLint in series [3] was found to be 223 µL/min/mg. In [13], the activity at 10 µM is greater than 20%. In [5], the Ki worked out at 37000 nM. The Papp in series [6] amounted to 24 ×10⁻⁶ cm/s.
As to `Cc1c(CN2CCN(C(=O)CC3CC3)[C@@H](C)C2)cc(F)cc1NS(=O)(=O)c1ccc(F)cc1`, the IC50 was 141 nM in series [1] and 12 nM in series [4]. In series [2], this compound registered a chromatographic logD of 4.7. For the same compound, the microsomal CLint in series [3] turned out to be 53 µL/min/mg. In series [5], the inhibition constant (Ki) is 1800 nM. In [6], the Papp was determined as 4.5 ×10⁻⁶ cm/s.
As for `Cc1c2cc(F)cc1NS(=O)(=O)CCCCCC1CN(CCN1C(=O)CC1CC1)C2` (stereo not drawn), the results for the IC50 in series [1] and in series [4] were 55 nM and 69 nM, respectively. Besides, the chromatographic logD in [2] came out at 3.2. Also, the microsomal CLint in [3] worked out at 260 µL/min/mg. Also, the Papp in series [6] worked out at 12.4 ×10⁻⁶ cm/s.
For `Cc1c2cc(F)cc1NS(=O)(=O)N(C)CCCCC1CN(CCN1C(=O)CC1CC1)C2` (stereo not drawn), the half-inhibitory concentration (IC50) in series [1] amounted to 26 nM; in series [4], 14 nM. Besides, the chromatographic logD in [2] was found to be 3.5. For the same compound, in series [3], the microsomal CLint is greater than 320 µL/min/mg. Further, in series [6], the Papp is 21 ×10⁻⁶ cm/s.
For `Cc1c2cc(F)cc1NS(=O)(=O)NCCCCC1CN(CCN1C(=O)CC1CC1)C2` (stereo not drawn) the same measures were 170 nM, 150 nM, 2.9, 160 µL/min/mg and 18.4 ×10⁻⁶ cm/s.
As for `Cc1c2cc(C#N)cc1NS(=O)(=O)CCCCC[C@H]1CN(CCN1C(=O)C(C)C)C2`, the IC50 in [1] stood at 65 nM; in [4] it was 27 nM. This compound yielded a chromatographic logD in [2] of 2.9. In series [3], the microsomal CLint worked out at 130 µL/min/mg. For the same compound, affinity in series [5] was put at a Ki of 17000 nM. The apparent permeability (Papp) in series [6] came to 22 ×10⁻⁶ cm/s.
